Assay results from different studies.
Lines come from different studies, so protocols differ.

| SMILES | tested on | assay | test system | conditions | measurement | value |
| --- | --- | --- | --- | --- | --- | --- |
| O=C(COc1ccc(Cl)cc1)NC12CC(c3nnc([C@H]4C[C@@H](OC(F)(F)F)C4)o3)(C1)C2 | – | – | human, plasma | oral, 260 mg, multiple doses, once daily, steady state, healthy volunteers | AUC | 296 µM·h |
| COc1ccc2c(c1)CN(C(=O)CCN1CCC(Cc3ccccc3)CC1)CC[S@@+]2[O-] | – | – | male human, plasma | intravenous, 0.01 mg/kg, healthy volunteers | AUC(0-t) | 45.2 ng·h/mL |
| CNC(=O)c1cc(Oc2ccc(NC(=O)Nc3ccc(Cl)c(C(F)(F)F)c3)cc2)ccn1 | WISH | cell growth or viability, MTT | – | 3.125 µM, 24 h | viability | 86.2% |
| CC(C)n1c(C2CCNCC2)nc2c([N+](=O)[O-])c(Br)c(Br)cc21 | – | – | human, plasma | oral, 100 mg, patients | AUC(0-t) | 952 ng·h/mL |
| NCc1cc2c(cc1F)C(=O)N(C1CCC(=O)NC1=O)C2 (stereo not shown) | – | – | male cynomolgus monkey, plasma | oral, 0.3 mg/kg, 2 h | concentration | 1.07 ng/mL |
| CC(=O)N(C)[C@H]1CCN(C(=O)c2cnc3c(c2)C[C@](C)(c2ccc(F)cc2)N3)C1 | – | – | male human, plasma | oral, 30 mg, multiple doses, once daily, steady state | AUC(0-t) | 3.63 µM·h |
| CC(=O)O[C@H]1C(=O)[C@@]2(C)[C@H]([C@H](OC(=O)c3ccccc3)[C@]3(O)C[C@H](OC(=O)[C@H](O)[C@@H](NC(=O)c4ccccc4)c4ccccc4)C(C)=C1C3(C)C)[C@]1(OC(C)=O)CO[C@@H]1C[C@@H]2O | CHP-212 | cell growth or viability, SRB | – | 1.524 nM | viability | 89.8% |
| COc1ccc(F)cc1C(=O)NCc1ccc(-c2nn([C@@H](C)C(F)(F)F)c(N)c2C(N)=O)cc1 | – | – | male human, plasma | oral, 200 mg, single dose | AUC(0-inf) | 105000 ng·h/mL |
| CC(C)C[C@H](NC(=O)[C@H](Cc1ccccc1)NC(=O)c1cnccn1)B(O)O | CHP-212 | cell growth or viability, SRB | – | 4.572 nM | viability | 102% |
| O=C(O)COc1cccc(-c2nc(Nc3ccc4[nH]ncc4c3)c3ccccc3n2)c1 | Organic anion transporter 3 (SLC22A8, Homo sapiens, UniProt Q8TCC7) | transporter uptake, inhibitor, radiometric | – | – | IC50 | 15.9 µM |
